Active and inactive are the calls of the source. The calls are words filed in the database; no cut-off is given here.
What was measured:
[1] = Antiproliferative activity against human H460 cells after 72 hrs by SRB method; assay type: functional, cell-based; details: NCI-H460, 72 h
In short: (§1)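 SRB growth assay: cells exposed to compounds over a 100-fold concentration range for 72 h, then cell number quantified. IC50 calculated from the curves. Means of at least 3 experiments, each run in triplicate.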

[2] = Antiproliferative activity against human HCC827 cells after 72 hrs by SRB method; assay type: functional, cell-based; details: HCC827, 72 h; in short: as §1
[3] = Antiproliferative activity against human BxPC3 cells after 72 hrs by SRB method; assay type: functional, cell-based; details: BXPC-3, 72 h; in short: as §1
[4] = Ratio of hydroxychloroquine IC50 to compound IC50 for human H460 cells; assay type: functional
[5] = Ratio of hydroxychloroquine IC50 to compound IC50 for human HCC827 cells; assay type: functional
BXPC-3 = assay: Ratio of hydroxychloroquine IC50 to compound IC50 for human BxPC3 cells; assay type: functional
MDA-MB-231 = assay: Cytotoxicity against human MDA-MB-231 cells after 72 hrs by MTT assay; assay type: functional, cell-based; details: MDA-MB-231, 72 h, pooled result: one value given for 7 cell lines, strains, targets or settings
Homo sapiens = species: Homo sapiens; assay: Cmax in human at 1200 mg; assay type: ADME, organism-based; parameters: dose 1200 mg; details: in vivo
NCI-H460 [6] = assay: Induction of apoptosis in human H460 cells at 25 to 75 uM after 24 hrs by annexin-V staining-based flow cytometry; assay type: functional, cell-based
In short: (§2)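 Apoptosis in treated H460 cells was detected by binding of APC-conjugated annexin V to surface phosphatidylserine, measured by flow cytometry. Means ± SD of 3 experiments; p < 0.05 taken as significant.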

NCI-H3122 = assay: Inhibition of autophagy in human NCI-H3122 cells assessed as increase in punctate LC3 expression at 25 to 50 uM after 6 hrs by fluorescence microscopic analysis; assay type: functional, cell-based
In short: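 NCI-H3122 NSCLC cells transfected with a mCherry-EGFP-LC3B tandem reporter, then treated 6 h. Cells fixed and green, red and yellow fluorescent puncta examined by fluorescence microscopy.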

NCI-H460 [7] = assay: Inhibition of autophagy in human H460 cells assessed as increase in punctate LC3 level after 24 hrs by immunoblot analysis; assay type: functional, cell-based
In short: (§3)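 H460 cells treated 24 h across a concentration series, or with 10 μM compound for varying times, or at 10 μM for 24 h. Cell extracts immunoblotted with anti-LC3 to separate LC3-I from autophagosome-bound LC3-II. Actin probed as loading control.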

NCI-H460 [8] = assay: Inhibition of autophagy in human H460 cells assessed as increase in punctate LC3 level at 10 uM by immunoblot analysis; assay type: functional, cell-based; details: TDE = time-dependent effect; in short: as §3
NCI-H460 [9] = assay: Inhibition of autophagy in human H460 cells assessed as increase in p62 level after 24 hrs by immunoblot analysis; assay type: functional, cell-based
In short: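 H460 cells exposed 24 h to a concentration series. Extracts immunoblotted for p62, with actin as loading control.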

NCI-H460 [10] = assay: Inhibition of autophagy in human H460 cells assessed as increase in LC3-2 level at 10 uM after 24 hrs by immunoblot analysis
[11] = Cytotoxicity against human 1205 Lu cells after 72 hrs by MTT assay; assay type: functional, cell-based
[12] = Cytotoxicity against human C8161 cells after 72 hrs by MTT assay; assay type: functional, cell-based; details: C8161, 72 h
[13] = Cytotoxicity against human LN229 cells after 72 hrs by MTT assay; assay type: functional, cell-based; details: LN-229, 72 h
HT-29 = assay: Cytotoxicity against human HT-29 cells after 72 hrs by MTT assay; assay type: functional, cell-based; details: HT-29, 72 h
[14] = Inhibition of colony formation in human H460 cells at 6.5 to 100 uM treated for 24 hrs followed by incubation in drug free medium for 10 days by crystal violet staining-based assay relative to hydroxychloroquine; assay type: functional, NCI-H460
In short: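 H460 cells exposed to drug for 24 h, after which medium was replaced with drug-free medium. Colonies grew for another 10 days and were stained with crystal violet.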

NCI-H460 [15] = assay: Induction of apoptosis in human H460 cells after 24 hrs by annexin-V staining-based flow cytometry; assay type: functional, cell-based; in short: as §2

Structure (SMILES)	IC50 [1]	IC50 [2]	IC50 [3]	Ratio IC50 [4]	Ratio IC50 [5]	Ratio IC50 (BXPC-3)	further results
CN(CCNc1ccnc2cc(Cl)ccc12)Cc1cn(-c2ccnc3cc(Cl)ccc23)nn1	29 µM	18 µM	16 µM	2.7	2.7	2.7	
CN(CCNCc1cn(Cc2nc3ccccc3[nH]2)nn1)CCNc1ccnc2cc(Cl)ccc12	120 µM	164 µM					
CN(CCNCc1cn(CCn2c(=O)[nH]c3ccccc3c2=O)nn1)CCNc1ccnc2cc(Cl)ccc12	147 µM	> 200 µM					
CN(CCNCc1cn(-c2ccnc3cc(Cl)ccc23)nn1)CCNc1ccnc2cc(Cl)ccc12	16 µM	18 µM	8.8 µM	3.9	3.9	3.9	
CCN(CC)CCNc1ccc(C)c2sc3ccccc3c(=O)c12 [LUCANTHONE]							IC50 (MDA-MB-231): 5.7 µM
CN(CCNCc1cn(-c2cccc(Cl)c2)nn1)CCNc1ccnc2cc(Cl)ccc12	17 µM	9.4 µM	12 µM	4.7	4.7	4.7	
CCN(CCO)CCCC(C)Nc1ccnc2cc(Cl)ccc12 (stereo not given) [HYDROXYCHLOROQUINE]	74 µM	65 µM	33 µM				Cmax (Homo sapiens): 7 µM; Activity (NCI-H460 [6]): Active; inhibition (NCI-H3122): Active; inhibition (NCI-H460 [7]): Dose-dependent effect; inhibition (NCI-H460 [8]): tde; inhibition (NCI-H460 [9]): Dose-dependent effect; inhibition (NCI-H460 [10]): Active
CCN(CC)CCCC(C)Nc1ccnc2cc(Cl)ccc12 (stereo not given) [CHLOROQUINE]	52 µM	76 µM	25 µM	1.2	1.2	1.2	Activity (NCI-H460 [6]): Active; IC50 [11]: 3.6 µM; IC50 [12]: 3.6 µM; IC50 [13]: 3.6 µM; IC50 (HT-29): 3.6 µM
CN(CCNCc1cn(-c2ccccc2Cl)nn1)CCNc1ccnc2cc(Cl)ccc12	20 µM	12 µM	11 µM	4	4	4	
C#CCNCCN(C)CCNc1ccnc2cc(Cl)ccc12	69 µM	105 µM					
Clc1ccc2c(NCCNCc3cn(-c4ccnc5cc(Cl)ccc45)nn3)ccnc2c1	21 µM	16 µM	14 µM	3.2	3.2	3.2	
CN(CCNCc1cn(CC(=O)O)nn1)CCNc1ccnc2cc(Cl)ccc12	> 200 µM	> 200 µM					
CN(CCNCc1cn(Cc2ccc(Br)cc2)nn1)CCNc1ccnc2cc(Cl)ccc12	12 µM	9.3 µM	8.7 µM	5.7	5.7	5.7	
CN(CCNCc1cn(-c2ccc(F)cc2)nn1)CCNc1ccnc2cc(Cl)ccc12	34 µM	19 µM	12 µM	2.8	2.8	2.8	
CN(CCNCc1cn(-c2nc3ccccc3[nH]2)nn1)CCNc1ccnc2cc(Cl)ccc12	33 µM	32 µM	16 µM	2.1	2.1	2.1	
CN(CCNCc1cn(Cc2nc3cc(Cl)ccc3[nH]2)nn1)CCNc1ccnc2cc(Cl)ccc12	59 µM	65 µM	44 µM				
CN(CCNCc1cn(CC(=O)Nc2cccc3ccc(O)cc23)nn1)CCNc1ccnc2cc(Cl)ccc12	67 µM	86 µM					
CN(CCNCc1cn(CCC(=O)Nc2ccccn2)nn1)CCNc1ccnc2cc(Cl)ccc12	> 200 µM	> 200 µM					
CN(CCNCc1cn(CCc2ccccc2)nn1)CCNc1ccnc2cc(Cl)ccc12	24 µM	15 µM	13 µM	3.2	3.2	3.2	
CN(CCNCc1cn(-c2ccccc2)nn1)CCNc1ccnc2cc(Cl)ccc12	25 µM	26 µM	10 µM	2.9	2.9	2.9	
CN(CCNCc1cn(Cc2ccc(Cl)cc2)nn1)CCNc1ccnc2cc(Cl)ccc12	11 µM	7.6 µM	5.8 µM	7	7	7	Ratio [14]: >10; Activity (NCI-H460 [15]): Dose-dependent effect; Activity (NCI-H460 [6]): Active; inhibition (NCI-H3122): Active; inhibition (NCI-H460 [7]): Dose-dependent effect; inhibition (NCI-H460 [8]): tde; inhibition (NCI-H460 [9]): Dose-dependent effect; inhibition (NCI-H460 [10]): Active
CN(CCNCc1cn(-c2ccc(Br)cc2)nn1)CCNc1ccnc2cc(Cl)ccc12	15 µM	11 µM	7.9 µM	5	5	5	
CN(CCNCc1cn(CCCO)nn1)CCNc1ccnc2cc(Cl)ccc12	> 200 µM	> 200 µM					
Clc1ccc2c(-n3cc(CNCc4cn(-c5ccnc6cc(Cl)ccc56)nn4)nn3)ccnc2c1	70 µM	72 µM	78 µM				
CN(CCNCc1cn(Cc2ccccc2)nn1)CCNc1ccnc2cc(Cl)ccc12	32 µM	16 µM	9.7 µM	3.1	3.1	3.1	
CN(CCNCc1cn(C(C)(C)C)nn1)CCNc1ccnc2cc(Cl)ccc12	79 µM	56 µM	39 µM				
CN(CCNCc1cn(-c2ccc(Cl)cc2)nn1)CCNc1ccnc2cc(Cl)ccc12	14 µM	9.5 µM	9.1 µM	5.2	5.2	5.2	
CN(CCNCc1cn(CCc2c[nH]c3ccccc23)nn1)CCNc1ccnc2cc(Cl)ccc12	12 µM	8.5 µM	7.6 µM	6	6	6	
CN(CCNCc1cn(CCCn2nn[nH]c2=O)nn1)CCNc1ccnc2cc(Cl)ccc12	> 200 µM	> 200 µM					

From ChEMBL document CHEMBL3421580, “Discovery of autophagy inhibitors with antiproliferative activity in lung and pancreatic cancer cells” (ACS Med Chem Lett, 2015)
